Screening data: PubChem BioAssay, Broad Institute
IDH1 mut inh: inhibitors of IDH1 R132H reductase, primary screen, biochemical, plate reader, single point. AID 624101, 2012. inhibition, % at 10 µM. actives 0.18% (n = 70,000). diaphorase/resazurin fluorescence, 60 min; in the data active = inhibition above about 34%; inconclusive = no clear call, values can overlap the other calls; inactive = below about 11%;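 also: 0% = DMSO and 100% = no enzyme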
Target sequence (O75874 whole entry R132H): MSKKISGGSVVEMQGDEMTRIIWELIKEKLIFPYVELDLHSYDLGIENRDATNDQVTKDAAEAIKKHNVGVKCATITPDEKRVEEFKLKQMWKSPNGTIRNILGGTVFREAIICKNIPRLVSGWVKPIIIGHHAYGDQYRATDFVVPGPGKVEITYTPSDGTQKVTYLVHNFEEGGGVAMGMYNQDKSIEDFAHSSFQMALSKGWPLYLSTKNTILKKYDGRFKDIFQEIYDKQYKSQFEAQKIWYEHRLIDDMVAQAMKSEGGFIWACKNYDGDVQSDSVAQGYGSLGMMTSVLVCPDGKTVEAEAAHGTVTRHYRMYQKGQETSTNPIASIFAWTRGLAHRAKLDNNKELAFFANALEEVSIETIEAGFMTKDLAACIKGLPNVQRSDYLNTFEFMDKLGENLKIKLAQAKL
KDM4C inh: inhibitors of GASC-1 (KDM4C) histone demethylase, primary screen, biochemical, single concentration HTS. Lysine-specific demethylase 4C (Homo sapiens), Q9H3R0. GST-KDM4C 2-372, H3K9me3 peptide, LANCE TR-FRET. inhibition, % at 12.5 µM. actives 0.15% (n = 96,000);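 active = mean replicate inhibition above about 25%, with at least 55% of replicates also reaching it, limit read from the data, passing the limit was not always enough; inconclusive = only one of those two conditions met; inactive = neither condition met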
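Test system – GST-tagged GASC-1 (JMJD2C) catalytic fragment, aa 2-372 · Medium – HEPES buffer, pH 7.5, plus ascorbate · Reagent – H3K9me3 peptide with Fe(II)/2OG · Compound – one test concentration per compound · Timing – 30 min reaction, 60 min detection, RT · Technique – TR-FRET with Eu antibody and ULight streptavidin, EDTA stop · Read-out basis – inhibition from TR-FRET ratio decrease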
Tcruzi prolif: T. cruzi intracellular proliferation inhibitors, primary screen, cell-based, beta-gal Tulahuen parasites, NIH3T3 host, luminescence; T. cruzi beta-gal in NIH3T3, GalScreen luminescence, 90 h; AID 624255, 2012; inhibition, % at 8.34 µM; actives 5.9% (n = 77,000);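 active = mean inhibition above about 93%, with at least 55% of replicates each passing it, limit read from the data, passing the limit was not always enough; inconclusive = only one of those two conditions holds; inactive = neither condition holds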
Pf Dd2 inh: P. falciparum Dd2 growth inhibitors, primary screen, SYBR Green fluorescence, single dose replicates; AID 1159554, 2015; activity change, % at 10 µM; 72 h; hits give low values; actives 2.3% (n = 94,000); in the data active = activity change below about -80%; inconclusive = no clear call, values can overlap the other calls
The depositor's hits bear a star; u = inconclusive; x = no result given; ! = not confirmed by another sample. Most compounds without a hit are left out; they make up all but 5.9% or so of the library.

SMILES | IDH1 mut inh | KDM4C inh | Tcruzi prolif | Pf Dd2 inh
COC(=O)c1ccccc1NC(=O)C(C)N(c1ccc(Cl)cc1)S(C)(=O)=O (stereo not given) | 0 | x | x | x
OC[C@@H]1Nc2ccc(-c3ccccc3)cc2[C@H]2[C@@H]1CCN2Cc1ccccc1F | x | 0 | 50 | -23
C[C@@H]1CN([C@H](C)CO)C(=O)c2cccc(NC(=O)CCCCCC(=O)Nc3ccccc3N)c2O[C@H]1CN(C)Cc1ccccc1 | -1 | -4 | x | -88*
C[C@@H]1CCCCO[C@@H](CN(C)Cc2ccc(Cl)c(Cl)c2)[C@H](C)CN([C@@H](C)CO)C(=O)c2cc(NC(=O)Nc3ccccc3)ccc2O1 | -13 | -1 | 70 | -72
O=C(C[C@@H]1C[C@H]2c3cc(NC(=O)NC4CCCCC4)ccc3O[C@H]2[C@@H](CO)O1)NCc1ccccn1 | 0 | -2 | x | 12
Cc1ccc(S(=O)(=O)N(C)C[C@@H]2Oc3ncc(-c4ccncc4)cc3C(=O)N([C@@H](C)CO)C[C@H]2C)cc1 | 2 | 39* | 99 | -49
C[C@@H]1CN([C@@H](C)CO)C(=O)c2cc(NC(=O)Nc3ccccc3)ccc2O[C@@H](C)CCCCO[C@@H]1CN(C)S(=O)(=O)c1ccc(Cl)cc1 | -3 | 2 | -120 | -87*
COc1ccc(S(=O)(=O)N2CC[C@@H]3[C@H]2c2cc(-c4ccc(C#N)cc4)ccc2N[C@@H]3CO)cc1 | x | 0 | 89 | -91*
C[C@@H]1CN([C@@H](C)CO)C(=O)Cc2cc(NC(=O)c3ccncc3)ccc2O[C@@H]1CN(C)Cc1ccc(-c2ccccc2)cc1 | 0 | -1 | 48 | -26
CC(C)c1nnc(NC(=O)CC(NC(=O)c2ccccc2)c2ccccc2)s1 (stereo not given) | -1 | x | x | x
COc1ccc(S(=O)(=O)N(C)C[C@H]2OCCCC[C@H](C)Oc3ccc(NC(=O)NC4CCCCC4)cc3C(=O)N([C@@H](C)CO)C[C@H]2C)cc1 | 0 | -1 | 67 | -81*
CCC(=O)N1CC[C@H]2[C@@H]1c1cc(-c3ccccc3)ccc1N(C)[C@H]2CO | x | 2 | 45 | 0
CC1=C(/C=C/C(C)=C\C=C\C(C)=C\C(=O)Nc2ccc(O)cc2)C(C)(C)CCC1 | 4 | x | x | x
O=C(COc1ccccc1[N+](=O)[O-])Nc1ccc2oc(-c3ccc(Br)cc3)nc2c1 | 0 | x | x | x
COC(=O)c1c(NC(=O)c2cc3ccccc3oc2=O)sc2c1C(C(=O)OC)CC2 (stereo not given) | 0 | x | x | x
C[C@@H]1CN([C@H](C)CO)C(=O)c2cccc(NC(=O)c3ccc(-c4nccs4)cc3)c2O[C@H]1CN(C)Cc1ccc(C(F)(F)F)cc1 | 1 | 0 | 96 | -91*
CC(C)(C)c1ccc(OCC(=O)Nc2cccnc2)c(Br)c1 | 0 | x | x | x
C/C=C/c1ccc2c(c1)[C@H]1[C@H](CCN1C(=O)c1ccc3c(c1)OCO3)[C@H](CO)N2 | x | 0 | x | -90*
COC(=O)c1ccc(Cl)c(NC(=O)CN(c2ccccc2Br)S(C)(=O)=O)c1 | 0 | x | x | x
CC1CC(O)CC(C)(C)C1(O)/C=C/C(CO)O[C@@H]1O[C@H](CO)[C@@H](O)[C@H](O)[C@H]1O (stereo not given in full) | 0 | x | x | x
COc1ccc(S(=O)(=O)N(C)C[C@@H]2OCCCC[C@@H](C)Oc3ccc(NC(=O)Nc4ccc(C(F)(F)F)cc4)cc3C(=O)N([C@H](C)CO)C[C@@H]2C)cc1 | x | -1 | 59 | -84*
C[C@H](CO)N1C[C@H](C)[C@@H](CN(C)C(=O)Nc2cccc(C(F)(F)F)c2)OCc2ccccc2-c2c(n(C)c3ccccc23)C1=O | x | -2 | x | -86*
C[C@@H]1CN([C@H](C)CO)C(=O)c2cc(NC(=O)Nc3ccc(F)cc3)ccc2O[C@@H](C)CCCCO[C@H]1CN(C)Cc1ccc2c(c1)OCO2 | 2 | -3 | 87 | -71
CC(Oc1ccccc1)C(=O)NCCN1CCOCC1 (stereo not given) | 0 | x | x | x
O=S(=O)(NCc1cccnc1)c1ccc(C2CCCCC2)cc1 | -1 | x | x | x
SMILES | IDH1 mut inh | KDM4C inh | Tcruzi prolif | Pf Dd2 inh
C[C@H]1CN([C@@H](C)CO)C(=O)c2c(c3ccccc3n2C)-c2ccccc2CO[C@@H]1CN(C)Cc1ccccc1C(F)(F)F | x | -6 | x | -85*
C[C@H]1CCCCO[C@@H](CN(C)C(=O)Nc2ccc(F)cc2)[C@@H](C)CN([C@@H](C)CO)C(=O)c2cc(NC(=O)C3CCCCC3)ccc2O1 | -3 | -3 | 72 | -63
CO[C@@H]1CN(C)C(=O)c2ccc(NC(=O)C3CC3)cc2OC[C@@H](C)N(Cc2ccccc2)C[C@H]1C | 0 | 0 | 31 | -80*
COc1ccc(-c2oc(NC(=O)Cc3ccc(OC)c(OC)c3)c(C#N)c2-c2ccc(OC)cc2)cc1 | 0 | x | x | x
C[C@@H]1CN([C@@H](C)CO)C(=O)c2cc(NC(=O)Nc3ccccc3)ccc2O[C@@H]1CN(C)C(=O)Nc1cccc2ccccc12 | 0 | -7 | 15 | -91*
CCC1C/C(=C\c2sccc2C)C(=O)/C(=C/c2sccc2C)C1 (stereo not given) | 0 | x | x | x
C[C@H](CO)N1C[C@H](C)[C@@H](CN(C)C(=O)Nc2ccc(C(F)(F)F)cc2)OCCCC[C@H](C)Oc2ccc(NC(=O)Nc3ccc(F)cc3)cc2C1=O | 1 | -3 | 119* | -38
C[C@H](CO)N1C[C@H](C)[C@@H](CN(C)C(=O)Nc2ccccc2)Oc2ccc(NC(=O)Nc3ccc(C(F)(F)F)cc3)cc2CC1=O | 2 | -1 | 28 | -85*
C[C@@H]1CN([C@@H](C)CO)C(=O)c2cc(NS(=O)(=O)c3ccc(F)cc3)ccc2O[C@H]1CN(C)Cc1ccc(C(=O)Nc2ccccc2N)cc1 | 0 | 1 | x | -85*
Cc1ccc(NC(=O)CSc2nc(O)c(C)c(=O)n2-c2ccccc2F)c(C)c1 | 1 | x | x | x
N#C[C@H]1[C@@H](c2ccc(C#Cc3cccc(F)c3)cc2)[C@@H](CO)N1C(=O)C1CCC1 | x | -10 | x | -42
O=C(NC[C@@H]1CC[C@H]2[C@H](CN2Cc2cc(-c3ccccc3)on2)O1)c1ccc2c(c1)OCO2 | x | x | x | -90*
C[C@@H]1CCCCO[C@H](CN(C)CC2CC2)[C@H](C)CN([C@H](C)CO)C(=O)c2cc(NC(=O)Nc3ccc(C(F)(F)F)cc3)ccc2O1 | x | -4 | 91 | -82*
CC1(CC(=O)O)CCC2(O1)C(CO)=CCC1C(C)(C)C(O)CCC12C (stereo not given) | 0 | x | x | x
CNc1nc(NC(C)C)nc(Oc2ccc(=O)[nH]n2)n1 | 0 | x | x | x
C/C=C/c1ccc2c(c1)O[C@H](CN(C)Cc1ccncc1)[C@H](C)CN([C@@H](C)CO)S2(=O)=O | -7 | 1 | 79 | -12
COc1ccc(C#Cc2ccc3c(c2)O[C@H](CN(C)S(=O)(=O)c2ccccc2F)[C@@H](C)CN([C@@H](C)CO)S3(=O)=O)cc1 | 0 | -6 | x | -86*
Cc1c(Cl)cccc1NC(=O)COc1cc(O)c2c(=O)cc(-c3ccccc3)oc2c1 | 0 | x | x | x
